# Measurements as given in ChEMBL document CHEMBL1142037, “Cyclization-activated prodrugs. Synthesis, reactivity and toxicity of dipeptide esters of paracetamol” (Bioorg Med Chem Lett, 2005).
# Assays:
# [1] = Relative rate constant for release of paracetamol was determined; assay type: ADME
# [2] = Rate constant for release of paracetamol was determined; assay type: ADME
# [3] = Half life required for the release of paracetamol; assay type: ADME
# Mus musculus = species on record: Mus musculus; test: Effect on glutathione levels in mice; assay type: functional
# Procedure, shortened: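 Male BALB/c mice (17–21 g, 5 weeks old), four per group, given a single ip dose of 3.3 mmol/kg in 30% propyleneglycol. Controls received vehicle ip. Livers were taken 2 h after dosing and kept on ice. Reduced glutathione in liver homogenate was measured at once with DTNB and reported as µmol/g tissue.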
Structure (SMILES),Krelative [1],K obs [2],T1/2 [3],Glutathione levels (Mus musculus)
CC(=O)Nc1ccc(OC(=O)[C@@H](NC(=O)CN)C(C)C)cc1.O=C(O)C(F)(F)F,0.04,0.00057 s⁻¹,20 min,–
CC(=O)Nc1ccc(OC(=O)CNC(=O)[C@@H](N)Cc2ccccc2)cc1.O=C(O)C(F)(F)F,0.06,0.000821 s⁻¹,14 min,2.68 umol/g tissue
CC(=O)Nc1ccc(OC(=O)CN(C)C(=O)CN)cc1.O=C(O)C(F)(F)F,–,Too fast to be monitored,–,–
CNCC(=O)NCC(=O)Oc1ccc(NC(C)=O)cc1.O=C(O)C(F)(F)F,–,Too fast to be monitored,–,–
CC(=O)Nc1ccc(OC(=O)CNC(=O)CN)cc1.O=C(O)C(F)(F)F,1,0.0143 s⁻¹,0.8 min,–
CC(=O)Nc1ccc(OC(=O)[C@H](Cc2ccccc2)NC(=O)CN)cc1.O=C(O)C(F)(F)F,0.4,0.00564 s⁻¹,2 min,3.74 umol/g tissue
CC(=O)Nc1ccc(OC(=O)CNC(=O)[C@@H]2CCCN2)cc1.O=C(O)C(F)(F)F,0.41,0.0059 s⁻¹,2 min,–
CC(=O)Nc1ccc(OC(=O)[C@H](C)NC(=O)CN)cc1.O=C(O)C(F)(F)F,0.94,0.0134 s⁻¹,0.9 min,–
CC(=O)Nc1ccc(OC(=O)[C@@H]2CCCN2C(=O)CN)cc1.O=C(O)C(F)(F)F,–,Too fast to be monitored,–,–
CC(=O)Nc1ccc(OC(=O)CNC(=O)[C@H](C)N)cc1.O=C(O)C(F)(F)F,0.24,0.0034 s⁻¹,3 min,–
CC(=O)Nc1ccc(OC(=O)CNC(=O)[C@@H](N)C(C)C)cc1.O=C(O)C(F)(F)F,0.05,0.00071 s⁻¹,16 min,3.87 umol/g tissue
